For one data set, the target named is Cytochrome P450 3A4 (Homo sapiens, UniProt P08684).
Data set [1] is described as follows: Cmax in Wistar rat at 10 mg/kg, po by LC-MS/MS analysis. Conditions: in vivo. The data set is classed as ADME, organism-based. Further details: dose 10 mg/kg, route oral.
Data set [2] deals with 5-hydroxytryptamine receptor 7 (Rattus norvegicus) (UniProt P32305). Put plainly: Binding affinity to recombinant rat 5-HT7 receptor expressed in CHOK1 cells assessed as inhibition of 5-HT stimulated cAMP accumulation after 4 hrs by luciferase reporter gene assay. The data set is classed as cell-based.
The target of data set [3] is T1, 5-hydroxytryptamine receptor 6 (Homo sapiens, UniProt P50406). Briefly: Antagonist activity at recombinant human 5-HT6 receptor expressed in CHO cells assessed as inhibition of 5-HT stimulated cAMP accumulation after 4 hrs by luciferase reporter gene assay relative to control. In kind it is functional, cell-based. The essentials:
(§1)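 Stable CHO line expressing recombinant human 5-HT6 receptor with a pCRE-luciferase reporter, a nonradioactive cell-based format. Output is Kb (nM), the mean of duplicate experiments, with Imax (%) also reported.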

Data set [4] addresses 5-hydroxytryptamine receptor 4 (Homo sapiens) (UniProt Q13639). Briefly: Displacement of [3H]-GR113808 from recombinant human 5-HT4B receptor expressed in Chem1 cell membranes after 120 mins by microbeta scintillation counting analysis.
A short description of data set [5]: Apparent volume of distribution in Wistar rat at 10 mg/kg, iv by LC-MS/MS analysis. Conditions: in vivo, read-out: Vz. The data set is classed as ADME, organism-based.
The target in data set [6] is T1, 5-hydroxytryptamine receptor 6. Put plainly: Antagonist activity at recombinant human 5-HT6 receptor expressed in CHO cells assessed as inhibition of 5-HT stimulated cAMP accumulation after 4 hrs by luciferase reporter gene assay. In kind it is functional, cell-based. The essentials: as §1
For data set [7], the system named is Rattus norvegicus. Put plainly: Reversal of time-induced amnesia in Wistar rat at 10 mg/kg, po administered 60 mins prior to testing measured for 3 mins by object recognition test. The data set is classed as functional, organism-based. The essentials: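 Time-induced object recognition task in rats. Oral dosing at 1, 3 and 10 mg/kg given 60 min before the test; vehicle water for injection 1 mL/kg p.o.; n = 7−12/group. Exploration of novel versus familiar object compared by paired t-test.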

The target of data set [8] is 5-hydroxytryptamine receptor 2A (Homo sapiens) (UniProt P28223). Briefly: Displacement of [3H]-Ketanserine from recombinant human 5-HT2A receptor expressed in CHOK1 cell membranes after 60 mins by microbeta scintillation counting analysis.
Data set [9] in a line: Half life in Wistar rat at 10 mg/kg, iv by LC-MS/MS analysis. The data set is classed as ADME, organism-based. The following applies: in vivo.
Data set [10] has as its target T2, 5-hydroxytryptamine receptor 1A (Homo sapiens) (UniProt P08908).
T2 sequence (whole entry): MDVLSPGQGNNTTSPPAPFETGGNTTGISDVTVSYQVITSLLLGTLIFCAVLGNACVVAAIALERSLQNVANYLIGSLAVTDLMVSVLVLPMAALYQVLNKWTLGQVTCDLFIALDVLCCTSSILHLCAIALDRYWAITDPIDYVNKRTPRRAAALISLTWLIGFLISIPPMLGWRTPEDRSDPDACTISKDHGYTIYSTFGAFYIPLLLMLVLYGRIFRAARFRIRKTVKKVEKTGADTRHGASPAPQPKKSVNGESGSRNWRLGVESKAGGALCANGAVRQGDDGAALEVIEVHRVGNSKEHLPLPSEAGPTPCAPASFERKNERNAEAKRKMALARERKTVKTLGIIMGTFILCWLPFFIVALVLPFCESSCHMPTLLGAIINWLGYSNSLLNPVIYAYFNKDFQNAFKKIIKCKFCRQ
Put plainly: Displacement of [3H]-8-OH-DPAT from recombinant human 5-HT1A receptor expressed in HEK293 EBNA cell membranes after 120 mins by microbeta scintillation counting analysis.

The target in another data set is Cytochrome P450 2D6 (Homo sapiens, UniProt P10635). Put plainly: Inhibition of CYP2D6 in human liver microsomes in presence of NADPH by LC-MS/MS analysis.
The nature of data set [11]: (§2) AUC (0 to t) in Wistar rat at 10 mg/kg, po by LC-MS/MS analysis. The data set is classed as ADME, organism-based. Conditions: Wistar, in vivo.
The nature of data set [12]: (§3) Oral bioavailability in Wistar rat at 10 mg/kg by LC-MS/MS analysis. Conditions: Wistar, in vivo. In kind it is ADME, organism-based.
Data set [13] concerns the target T1, 5-hydroxytryptamine receptor 6. Briefly: Displacement of [3H]-LSD from recombinant human 5-HT6 receptor expressed in HEK293 cells after 60 mins. In kind it is cell-based.
Data set [14] is described as follows: Clearance in Wistar rat at 10 mg/kg, iv by LC-MS/MS analysis. In kind it is ADME, organism-based. Conditions: in vivo.
Data set [15] has as its target T3, 5-hydroxytryptamine receptor 2C (Homo sapiens) (UniProt P28335).
T3 sequence (whole entry): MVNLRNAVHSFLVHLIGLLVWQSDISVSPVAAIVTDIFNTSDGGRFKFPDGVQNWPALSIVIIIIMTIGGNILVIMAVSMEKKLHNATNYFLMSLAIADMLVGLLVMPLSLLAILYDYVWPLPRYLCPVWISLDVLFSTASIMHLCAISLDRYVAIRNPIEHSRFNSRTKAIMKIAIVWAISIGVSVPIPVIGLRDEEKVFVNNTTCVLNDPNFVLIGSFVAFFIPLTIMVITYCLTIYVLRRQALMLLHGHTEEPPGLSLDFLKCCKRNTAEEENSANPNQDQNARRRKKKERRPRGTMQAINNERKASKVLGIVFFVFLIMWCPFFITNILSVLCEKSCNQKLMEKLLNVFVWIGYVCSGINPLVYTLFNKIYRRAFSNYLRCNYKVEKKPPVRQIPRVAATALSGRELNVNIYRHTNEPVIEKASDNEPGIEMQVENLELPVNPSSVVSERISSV
Put plainly: Displacement of [3H]-Mesulergine from recombinant human 5-HT2C receptor expressed in HEK293 cell membranes after 180 mins by microbeta scintillation counting analysis.

The nature of data set [16]: Ratio of drug uptake in Wistar rat brain to plasma at 10 mg/kg, po by LC-MS/MS analysis. In kind it is ADME, organism-based. Conditions: read-out: BPR.
Data set [17] deals with Rattus norvegicus. Briefly: Increase in acetylcholine level in Wistar rat ventral hippocampus at 1 mg/kg, sc after 4 hrs in presence of 1 mg/kg of donepezil administered sc by LC-MS/MS based microdialysis method relative to control. In kind it is functional.
Data set [18] deals with Rattus norvegicus. Put plainly: Reversal of time-induced amnesia in Wistar rat at 1 to 3 mg/kg, sc administered 60 mins prior to testing measured for 3 mins by object recognition test. The data set is classed as functional, organism-based.
Data set [19] deals with Rattus norvegicus. Described as §2. The data set is classed as ADME, organism-based. The following applies: in vivo.
Data set [20] concerns Rattus norvegicus. The description is as §3. The data set is classed as ADME, organism-based. Conditions: in vivo.

Consider nine compounds from ChEMBL document CHEMBL4007422 (J Med Chem, 2017).

Molecules are shown by their SMILES. Active and inactive are the calls of the source. The rule behind the calls is not given here. Bounds are passed on as bounds.

5-hydroxytryptamine receptor 7 (Rattus norvegicus), sequence (P32305 whole entry): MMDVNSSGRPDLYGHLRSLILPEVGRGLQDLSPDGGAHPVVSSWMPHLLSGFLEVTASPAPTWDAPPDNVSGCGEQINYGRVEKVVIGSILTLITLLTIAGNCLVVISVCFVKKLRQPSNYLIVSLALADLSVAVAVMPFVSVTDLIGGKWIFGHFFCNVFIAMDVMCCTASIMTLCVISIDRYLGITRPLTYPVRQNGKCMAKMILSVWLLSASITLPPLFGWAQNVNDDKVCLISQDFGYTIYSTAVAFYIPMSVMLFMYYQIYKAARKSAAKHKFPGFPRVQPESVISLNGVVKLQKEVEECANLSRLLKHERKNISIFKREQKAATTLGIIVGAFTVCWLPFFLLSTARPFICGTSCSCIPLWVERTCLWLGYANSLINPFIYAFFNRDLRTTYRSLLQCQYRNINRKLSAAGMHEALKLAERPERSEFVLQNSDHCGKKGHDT
5-hydroxytryptamine receptor 2A (Homo sapiens), sequence (P28223 whole entry): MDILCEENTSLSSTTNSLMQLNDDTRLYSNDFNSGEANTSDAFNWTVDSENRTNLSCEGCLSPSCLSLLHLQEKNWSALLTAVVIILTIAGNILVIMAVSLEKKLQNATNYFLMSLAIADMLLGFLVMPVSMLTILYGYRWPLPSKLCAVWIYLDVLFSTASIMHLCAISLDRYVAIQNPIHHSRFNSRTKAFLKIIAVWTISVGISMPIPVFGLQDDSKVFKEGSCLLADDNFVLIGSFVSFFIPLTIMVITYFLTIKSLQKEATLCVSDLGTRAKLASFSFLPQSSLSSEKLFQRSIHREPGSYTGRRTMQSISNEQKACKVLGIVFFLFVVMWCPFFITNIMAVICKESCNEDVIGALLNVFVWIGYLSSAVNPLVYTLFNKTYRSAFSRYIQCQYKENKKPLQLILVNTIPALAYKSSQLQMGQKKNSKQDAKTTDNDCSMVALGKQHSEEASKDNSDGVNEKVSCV
T1 sequence (P50406 whole entry): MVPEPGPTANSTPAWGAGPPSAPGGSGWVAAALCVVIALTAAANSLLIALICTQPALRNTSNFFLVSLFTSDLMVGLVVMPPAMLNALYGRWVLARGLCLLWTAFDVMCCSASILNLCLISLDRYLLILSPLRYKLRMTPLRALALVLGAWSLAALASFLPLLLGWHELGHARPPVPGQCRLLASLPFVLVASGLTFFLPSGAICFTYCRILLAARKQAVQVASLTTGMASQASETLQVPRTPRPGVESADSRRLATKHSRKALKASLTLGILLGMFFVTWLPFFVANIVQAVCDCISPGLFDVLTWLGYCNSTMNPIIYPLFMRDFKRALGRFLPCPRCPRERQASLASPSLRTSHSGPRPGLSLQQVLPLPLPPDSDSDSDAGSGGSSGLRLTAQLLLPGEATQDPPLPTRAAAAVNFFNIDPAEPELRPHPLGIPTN
5-hydroxytryptamine receptor 4 (Homo sapiens), sequence (Q13639 whole entry): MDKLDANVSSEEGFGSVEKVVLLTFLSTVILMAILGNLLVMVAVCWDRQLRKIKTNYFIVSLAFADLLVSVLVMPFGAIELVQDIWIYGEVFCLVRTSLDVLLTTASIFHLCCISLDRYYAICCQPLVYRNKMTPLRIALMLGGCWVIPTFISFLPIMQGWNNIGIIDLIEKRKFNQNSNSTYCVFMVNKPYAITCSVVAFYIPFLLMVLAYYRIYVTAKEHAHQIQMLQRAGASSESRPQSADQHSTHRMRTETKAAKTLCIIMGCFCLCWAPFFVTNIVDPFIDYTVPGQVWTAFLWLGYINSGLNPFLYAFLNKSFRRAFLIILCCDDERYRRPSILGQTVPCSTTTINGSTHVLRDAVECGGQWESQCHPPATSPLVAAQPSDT
Cytochrome P450 2D6, sequence (P10635 whole entry): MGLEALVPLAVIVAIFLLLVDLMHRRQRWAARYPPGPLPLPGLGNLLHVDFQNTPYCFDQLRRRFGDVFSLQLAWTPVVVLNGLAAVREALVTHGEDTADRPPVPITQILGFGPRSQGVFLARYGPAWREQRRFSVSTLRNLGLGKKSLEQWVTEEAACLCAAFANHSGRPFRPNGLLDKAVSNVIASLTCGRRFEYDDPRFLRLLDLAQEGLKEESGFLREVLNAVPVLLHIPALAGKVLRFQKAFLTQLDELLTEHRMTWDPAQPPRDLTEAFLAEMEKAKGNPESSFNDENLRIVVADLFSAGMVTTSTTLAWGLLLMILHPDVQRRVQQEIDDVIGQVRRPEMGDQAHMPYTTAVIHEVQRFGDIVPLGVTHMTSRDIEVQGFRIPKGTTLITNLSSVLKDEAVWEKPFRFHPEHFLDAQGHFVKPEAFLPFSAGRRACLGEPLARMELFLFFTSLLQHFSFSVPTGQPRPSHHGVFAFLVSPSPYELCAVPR
Cytochrome P450 3A4, sequence (P08684 whole entry): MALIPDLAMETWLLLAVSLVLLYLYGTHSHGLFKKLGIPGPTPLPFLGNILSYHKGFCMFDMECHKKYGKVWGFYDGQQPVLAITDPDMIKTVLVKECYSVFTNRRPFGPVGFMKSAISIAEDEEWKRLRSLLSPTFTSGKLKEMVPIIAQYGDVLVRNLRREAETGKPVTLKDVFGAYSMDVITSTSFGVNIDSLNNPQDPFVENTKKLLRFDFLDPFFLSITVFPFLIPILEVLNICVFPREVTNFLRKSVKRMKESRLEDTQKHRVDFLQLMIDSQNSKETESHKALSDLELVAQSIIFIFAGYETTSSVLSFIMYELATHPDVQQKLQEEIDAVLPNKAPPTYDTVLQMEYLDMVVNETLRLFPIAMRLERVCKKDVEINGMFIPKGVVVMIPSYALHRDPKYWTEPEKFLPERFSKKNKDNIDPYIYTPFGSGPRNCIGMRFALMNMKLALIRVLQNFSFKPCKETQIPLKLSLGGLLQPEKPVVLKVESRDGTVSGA

For `CC(C)c1ccc(S(=O)(=O)n2cc(CN3CCN(C)CC3)c3cc(F)ccc32)cc1.Cl.Cl`, the half-maximal inhibitory concentration (IC50) against Cytochrome P450 3A4 stood at 1.4 µM; on Cytochrome P450 2D6, 7.7 µM. The peak level in [1] (Cmax) was 1900 ng/mL. For the same compound, the result in data set [2], in data set [4], in [10] and in data set [15] was inactive. The Imax in data set [3] turned out to be 99%. In [5], the Vd turned out to be 3.2 L/kg. In [6], the antagonist equilibrium constant (Kb) was found to be 0.014 µM. Besides, the outcome (in the data set on Rattus norvegicus [7]; in data set [8]) was Active. This compound gave a half-life in [9] of 1.93 h. The AUC(0-t) in data set [11] stood at 7740 ng·h/mL. In [12], this compound returned a bioavailability of 91.4%. Besides, the inhibition constant (Ki) in data set [13] amounted to 0.004 µM. This compound returned a clearance in data set [14] of 19.5 mL/min/kg. For the same compound, in data set [16], the Kp turned out to be 0.95.
With `COc1ccc2c(c1)c(CN1CCN(C)CC1)cn2S(=O)(=O)c1ccc(F)cc1.CS(=O)(=O)O.CS(=O)(=O)O`, the IC50 was 1.71 µM at Cytochrome P450 3A4 and 12.6 µM on Cytochrome P450 2D6. In addition, the concentration in data set [1] peaked (Cmax) at 55 ng/mL. In addition, the result in data set [2], in data set [4], in [10] and in data set [15] was inactive. In data set [5], the Vd amounted to 19.2 L/kg. For the same compound, the half-life in data set [9] was 2.52 h. This compound also yielded an area under the curve AUC(0-t) in data set [11] of 249 ng·h/mL. In data set [12], this compound came in with a bioavailability of 13.5%. Also, the clearance in [14] was 92 mL/min/kg.
As for `CC12CC3CC(C)(C1)CC(N)(C3)C2` [MEMANTINE], the Activity in the data set on Rattus norvegicus [17] amounted to 1203%.
Consider `COc1cccc2c1c(CN1CCN(C)CC1)cn2S(=O)(=O)c1ccc(C(C)C)cc1.Cl.Cl`, for which the highest level in data set [1] (Cmax) was 45.6 ng/mL. Also, the outcome in [2], in data set [4], in data set [10] and in data set [15] was inactive. In addition, the Imax in [3] came to 98%. Also, in data set [5], the Vd came out at 6.1 L/kg. In [6], the Kb came to 0.0098 µM. Moreover, the result in data set [8] was Active. The compound further had a half-life in data set [9] of 2.12 h. Besides, on Cytochrome P450 2D6, the IC50 came out at 9.7 µM. The compound further registered an AUC(0-t) in [11] of 138 ng·h/mL. This compound yielded a bioavailability in data set [12] of 10.7%. The inhibition constant (Ki) in data set [13] was 0.0116 µM. This compound also displayed a clearance in data set [14] of 65 mL/min/kg.
As for `CN(C)CCCOc1ccc2[nH]nc(S(=O)(=O)c3cccc4ccccc34)c2c1`, the outcome with Rattus norvegicus [18] was Active.
Turning to `CN1CCN(Cc2cn(S(=O)(=O)c3ccccc3)c3ccccc23)CC1.Cl.Cl`, the IC50 at Cytochrome P450 3A4 and on Cytochrome P450 2D6 was > 10 µM each time. The compound also displayed a Cmax in data set [1] of 1220 ng/mL. In addition, the result in data set [2], in data set [4], in data set [10] and in data set [15] was inactive. For the same compound, in data set [5], the Vd was 1.2 L/kg. Further, the outcome (with Rattus norvegicus [7]; in [8]) was Active. Further, the half-life in data set [9] was 0.89 h. Besides, the area under the curve AUC(0-t) in data set [11] worked out at 2220 ng·h/mL. Besides, the bioavailability in data set [12] was 21.4%. For the same compound, the clearance in data set [14] was found to be 14.9 mL/min/kg. Also, the Kp in data set [16] stood at 0.82.
In turn, `CN1CCN(Cc2cn(S(=O)(=O)c3ccc(F)cc3)c3ccccc23)CC1` yielded a Cmax in [1] of 125 ng/mL. Further, the result in data set [2], in data set [4], in data set [10] and in [15] was inactive. The Imax in data set [3] stood at 98%. Moreover, the Vd in data set [5] was determined as 6.3 L/kg. The Kb in data set [6] is 0.0123 µM. Moreover, in [8], the outcome was Active. Besides, the half-life in data set [9] is 1.5 h. Moreover, in data set [11], the area under the curve AUC(0-t) amounted to 221 ng·h/mL. In [12], this compound registered a bioavailability of 17.5%. For the same compound, in data set [13], the Ki is 0.00876 µM. Moreover, the clearance in data set [14] was found to be 75 mL/min/kg.
`COc1ccc2c(c1)c(CN1CCCN(C)CC1)cn2S(=O)(=O)c1ccc(C(C)C)cc1.Cl.Cl`: the concentration for half-maximal inhibition (IC50) against Cytochrome P450 3A4 stood at 2.2 µM; on Cytochrome P450 2D6 it was 1.9 µM. Also, the Cmax in data set [1] was 22 ng/mL. Further, the outcome in data set [2], in [4], in [10] and in [15] was inactive. The Vd in data set [5] worked out at 49.5 L/kg. The result in [8] was Active. The same compound had a half-life in [9] of 5.7 h. Also, the AUCt in the data set on Rattus norvegicus [19] was 157 ng·h/mL. Also, the F in the data set with Rattus norvegicus [20] is 4%.
`COc1ccc2c(c1)c(CN1CCN(C)CC1)cn2S(=O)(=O)c1ccc(C(C)C)cc1.CS(=O)(=O)O.CS(=O)(=O)O`: the IC50 against Cytochrome P450 3A4 is 1.85 µM; on Cytochrome P450 2D6 it was 33.5 µM. The Cmax in data set [1] was 56.4 ng/mL. Also, the outcome in data set [2], in data set [4], in data set [10] and in data set [15] was inactive. In addition, in [5], the Vd is 5.3 L/kg. Also, in [8], the outcome was Active. This compound also had a half-life in data set [9] of 1.12 h. This compound also gave an exposure AUC(0-t) in data set [11] of 151 ng·h/mL. The bioavailability in data set [12] is 4.9%. For the same compound, the clearance in data set [14] worked out at 54 mL/min/kg.
